Laboratory results taken from ChEMBL document CHEMBL4184234, “Synthesis of novel (-)-epicatechin derivatives as potential endothelial GPER agonists: Evaluation of biological effects” (Bioorg Med Chem Lett, 2018).
Active and inactive are the calls of the source. No cut-off for these calls is given here.

Experiments:
Bos taurus [1] = species on record: Bos taurus; assay: Agonist activity at GPER in BCAEC assessed as increase in nitric oxide production at 1 uM incubated for 10 mins by nitrate/nitrite fluorometric assay relative to untreated (-)-epicatechin
Method in brief: (§1)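 BCAEC given 1 μM ligand for 10 min, with 1 μM (−)-epicatechin as reference; GPER blockade by 30 min pre-incubation with 1 μM G15 before ligand. Nitrates/nitrites in supernatant measured as surrogate of NO synthesis. Values normalized to control (set to 1) or to Epi (100%). Mean ± SEM, n=5 per group.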

Bos taurus [2] = species on record: Bos taurus; assay: Agonist activity at GPER in BCAEC assessed as increase in eNOS Ser1179 phosphorylation at 1 uM incubated for 10 mins by Western blot relative to untreated (-)-epicatechin
Method in brief: (§2)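 Bovine coronary artery endothelial cells stimulated 10 min with 1 μM ligand; (−)-epicatechin at 1 μM as reference. For GPER blockade, cells pre-incubated 30 min with G15 (1 μM) before ligand. Ser1179-phosphorylated eNOS immunodetected by Western blot. Control set to 1, or Epi set to 100% with derivatives expressed as percent of Epi. Mean ± SEM, n=5 per group.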

Bos taurus [3] = species on record: Bos taurus; assay: Agonist activity at GPER in BCAEC assessed as increase in eNOS Ser1179 phosphorylation at 1 uM pre-incubated with 1 uM GPER antagonist G15 for 30 mins followed by compound incubation for 10 mins by Western blot relative to untreated control; parameters: scale not given: the % may be the effect or the level left; method in brief: as §2
Bos taurus [4] = species on record: Bos taurus; assay: Agonist activity at GPER in BCAEC assessed as increase in nitric oxide production at 1 uM pre-incubated with 1 uM GPER antagonist G15 for 30 mins followed by compound incubation for 10 mins by nitrate/nitrite fluorometric assay relative to untreated control; parameters: scale not given: the % may be the effect or the level left; method in brief: as §1
Bos taurus [5] = species on record: Bos taurus; assay: Binding affinity to GPER in BCAEC protein extracts using compound loaded on to affinity chromatography Agarose columns incubated overnight at 4 degC with mild tumbling by Coomassie-blue staining based SDS-PAGE and Western blot method
Method in brief: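 Propargyl derivative coupled to agarose-azide beads by click chemistry; coupling gauged by fluorescence of washings against an external calibration curve. Three control columns lacked ligand and/or copper sulfate/ascorbate. BCAEC protein extract (0.8–1.0 mg) loaded, overnight 4 °C with mild tumbling. Washed with 5 mM EDTA/0.5% SDS/250 mM NaCl in PBS pH 7.5, then PBS. Eluted in PBS with 8 M urea, concentrated, run on SDS-PAGE with Coomassie staining. Western blot used monoclonal GPER antibody.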

Row | Activity (Bos taurus [1]) [%] | Activity (Bos taurus [2]) [%] | Activity (Bos taurus [3]) [%] | Activity (Bos taurus [4]) [%] | Activity (Bos taurus [5]) | SMILES
1 | 142 | 137 | 59.3 | 70.9 |  | C#CCO[C@@H]1Cc2c(O)cc(O)cc2O[C@@H]1c1ccc(O)c(O)c1
2 |  |  | 55.6 | 60 | Active | Oc1cc(O)c2c(c1)O[C@H](c1ccc(O)c(O)c1)[C@H](O)C2

The remaining lines, values behind:

Row | SMILES | Activity (Bos taurus [1]) [%] | Activity (Bos taurus [2]) [%] | Activity (Bos taurus [3]) [%] | Activity (Bos taurus [4]) [%] | Activity (Bos taurus [5])
3 | C#CCOc1cc(OCC#C)c2c(c1)O[C@H](c1ccc(OCC#C)c(OCC#C)c1)[C@H](O)C2 | 107 | 111 | 57.4 | 63.6 | 
4 | C#CCOc1cc(OCC#C)c2c(c1)O[C@H](c1ccc(OCC#C)c(OCC#C)c1)[C@H](OCC#C)C2 | 102 | 92.6 | 54.8 | 60 | 
5 | CS(=O)(=O)O[C@@H]1Cc2c(O)cc(O)cc2O[C@@H]1c1ccc(O)c(O)c1 | 54.5 | 64.8 | 53 | 41.8 | 
